Assay results reported in ChEMBL document CHEMBL1146355, “Synthesis and cytotoxic evaluation of C-9 oxidized podophyllotoxin derivatives” (Bioorg Med Chem, 2007).

Columns and labels:
Assay type in all cases: functional, cell-based
HT-29 = assay: Cytotoxicity against human HT29 cells after 4 days; conditions: HT-29, 96 h
In short: (§1)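 Cells seeded at 2 × 10⁴/well in MEM with 10% FCS containing the compound at different concentrations. Incubated 4 days at 37 °C under 10% CO₂ and 98% humidity. Drug-free control wells were counted daily to confirm exponential growth. Read-out was crystal violet staining, then inhibition estimated by comparison with controls.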

P388 = assay: Cytotoxicity against mouse P388 cells after 4 days; conditions: P388, 96 h
In short: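 Murine leukaemia cells seeded at 1 × 10⁴/well in MEM with 10% FCS containing the compound at different concentrations. Incubated 4 days at 37 °C under 10% CO₂ and 98% humidity, with drug-free controls counted daily to confirm exponential growth. Inhibition judged by inverted microscopy against controls, with no staining.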

A549 = assay: Cytotoxicity against human A549 cells after 4 days; conditions: A549, 96 h; in short: as §1
[1] = Cytotoxicity against human MEL28 cells after 4 days; conditions: SK-MEL-28, 96 h; in short: as §1

Row | Compound | IC50 (HT-29) | IC50 (P388) | IC50 (A549) | IC50 [1]
1 | COc1cc([C@@H]2c3cc4c(cc3[C@H](O)[C@H]3COC(=O)[C@H]23)OCO4)cc(OC)c1OC [PODOFILOX] | 12 nM |  |  | 
2 | CCCCCCNC(=O)c1cc2cc3c(cc2c(-c2cc(OC)c(OC)c(OC)c2)c1C(=O)NCCCCCC)OCO3 | 2000 nM | 2000 nM | 2000 nM | 
3 | COC(=O)[C@@H]1C(C#N)=Cc2cc3c(cc2[C@H]1c1cc(OC)c(OC)c(OC)c1)OCO3 | 2400 nM |  | 2400 nM | 2400 nM
4 | COC(=O)[C@@H]1C(C=O)=Cc2cc3c(cc2[C@H]1c1cc(OC)c(OC)c(OC)c1)OCO3 [PODOPHYLLIC ALDEHYDE] |  |  |  | 230 nM
5 | COC(=O)[C@@H]1C(/C=N/O)=Cc2cc3c(cc2[C@H]1c1cc(OC)c(OC)c(OC)c1)OCO3 |  |  |  | 2300 nM
6 | COc1cc([C@@H]2c3cc4c(cc3C=C3C(=O)OC[C@H]32)OCO4)cc(OC)c1OC | > 20000 nM | > 20000 nM | > 20000 nM | > 20000 nM
7 | COC(=O)C1=Cc2cc3c(cc2[C@@H](c2cc(OC)c(OC)c(OC)c2)[C@@H]1C(=O)OC)OCO3 | 5100 nM | 5100 nM | 5100 nM | 5100 nM
8 | COc1cc([C@@H]2c3cc4c(cc3C=C(C(=O)O)[C@H]2C(=O)O)OCO4)cc(OC)c1OC | > 20000 nM | > 20000 nM | > 20000 nM | > 20000 nM
9 | COc1cc(-c2c3c(cc4cc5c(cc24)OCO5)C(=O)N(CCO)C3=O)cc(OC)c1OC | 2200 nM | 2200 nM | 2200 nM | 
10 | CCCCCCNC(=O)C1=Cc2cc3c(cc2[C@@H](c2cc(OC)c(OC)c(OC)c2)[C@@H]1C(=O)OC)OCO3 | 1900 nM | 1900 nM | 1900 nM | 
11 | COC(=O)[C@@H]1C(C(=O)Nc2ccc(C)cc2)=Cc2cc3c(cc2[C@H]1c1cc(OC)c(OC)c(OC)c1)OCO3 | 1900 nM | 1900 nM | 1900 nM | 1900 nM
12 | COC(=O)[C@@H]1C(C(=O)Nc2ccccc2)=Cc2cc3c(cc2[C@H]1c1cc(OC)c(OC)c(OC)c1)OCO3 | 1900 nM | 1900 nM | 1900 nM | 
13 | COc1cc([C@@H]2c3cc4c(cc3C=C3C(=O)OC(=O)[C@H]32)OCO4)cc(OC)c1OC | 12000 nM | 12000 nM | 12000 nM | 12000 nM
14 | COC(=O)[C@@H]1C(C(=O)O)=Cc2cc3c(cc2[C@H]1c1cc(OC)c(OC)c(OC)c1)OCO3 | > 20000 nM | > 20000 nM | > 20000 nM | > 20000 nM
15 | COC(=O)[C@@H]1C(C(=O)OC(C)=O)=Cc2cc3c(cc2[C@H]1c1cc(OC)c(OC)c(OC)c1)OCO3 | 10000 nM | 10000 nM | 10000 nM | 10000 nM
16 | COc1cc([C@H]2C3=C(Cc4cc5c(cc42)OCO5)C(O)OC3=O)cc(OC)c1OC (stereo partly drawn) | 1200 nM | 1200 nM | 1200 nM | 
17 | COC(=O)[C@@H]1C(C(=O)Nc2cc(OC)c(OC)c(OC)c2)=Cc2cc3c(cc2[C@H]1c1cc(OC)c(OC)c(OC)c1)OCO3 | 1700 nM | 1700 nM | 1700 nM | 
18 | COc1cc([C@@H]2c3cc4c(cc3C=C(C=O)[C@H]2CO)OCO4)cc(OC)c1OC |  |  |  | 250 nM
